Test results reported in ChEMBL document CHEMBL4823286, “Synthesis and evaluation of novel 2,4-diaminopyrimidines bearing a sulfoxide moiety as anaplastic lymphoma kinase (ALK) inhibition agents” (Bioorg Med Chem Lett, 2021).
The source made the active and inactive calls. No cut-off for these calls is given here.

Columns and labels:
NCI-H2228 [1] = assay: Antiproliferative activity against human NCI-H2228 cells assessed as inhibition of cell proliferation measured by CCK8 assay; assay type: functional, cell-based
In short: (§1)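 Cell proliferation inhibition; IC50 given as mean ± SD of three independent experiments.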

BaF3 = assay: Antiproliferative activity against mouse BaF3 cells overexpressing ALK assessed as inhibition of cell proliferation measured by CCK8 assay; assay type: functional, cell-based; in short: as §1
NCI-H2228 [2] = assay: Cell cycle arrest in human NCI-H2228 cells assessed as accumulation of cells in S phase at 20 nM measured after 12 hrs by PI staining based flow cytometry method (reference value: 30%); assay type: functional
In short: (§2)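 NCI-H2228 cells exposed to 20 nM for 0, 12, 24 or 48 h, stained with PI and analysed by flow cytometry for G0/G1, S and G2/M fractions. Phase percentages quantified by analysis software; three independent experiments, representative run shown.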

NCI-H2228 [3] = assay: Cell cycle arrest in human NCI-H2228 cells assessed as accumulation of cells in G2/M phase at 20 nM measured after 12 hrs by PI staining based flow cytometry method (reference value: 2.23%); assay type: functional; in short: as §2
NCI-H2228 [4] = assay: Cell cycle arrest in human NCI-H2228 cells assessed as accumulation of cells in G1 phase at 20 nM measured after 24 hrs by PI staining based flow cytometry method (reference value: 67.77%); assay type: functional; in short: as §2
NCI-H2228 [5] = assay: Cell cycle arrest in human NCI-H2228 cells assessed as accumulation of cells in S phase at 20 nM measured after 24 hrs by PI staining based flow cytometry method (reference value: 30%); assay type: functional; in short: as §2
NCI-H2228 [6] = assay: Cell cycle arrest in human NCI-H2228 cells assessed as accumulation of cells in G1 phase at 20 nM measured after 48 hrs by PI staining based flow cytometry method (reference value: 67.77%); assay type: functional; in short: as §2
NCI-H2228 [7] = assay: Cell cycle arrest in human NCI-H2228 cells assessed as accumulation of cells in G2/M phase at 20 nM measured after 48 hrs by PI staining based flow cytometry method (reference value: 2.23%); assay type: functional; in short: as §2
NCI-H2228 [8] = assay: Cell cycle arrest in human NCI-H2228 cells assessed as downregulation of Cyclin D1 protein expression at 20 nM measured after 12 to 48 hrs by western blot assay; assay type: functional, cell-based; conditions: time 12-48 hrs
In short: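 Western blot of cell-cycle regulatory proteins in NCI-H2228 cells held at 20 nM for 0, 12, 24 or 48 h. Performed three times, representative blot shown.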

NCI-H2228 [9] = assay: Induction of apoptosis in human NCI-H2228 cells assessed as viable cells at 5 nM measured after 24 hrs by Annexin V-FITC.PI staining based flow cytometry assay (reference value: 95.6%); assay type: functional; conditions: read-out: Activity
In short: (§3)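 After 24 h or 48 h exposure (5, 25, 50 nM; DMSO 0.01% control), NCI-H2228 cells were harvested, double-stained with Annexin V-FITC and PI and run on flow cytometry. Stage percentages quantified by software; three experiments, representative shown.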

NCI-H2228 [10] = assay: Induction of apoptosis in human NCI-H2228 cells assessed as early apoptotic cells at 5 nM measured after 24 hrs by Annexin V-FITC/PI staining based flow cytometry assay (reference value: 2.18%); assay type: functional; in short: as §3
NCI-H2228 [11] = assay: Induction of apoptosis in human NCI-H2228 cells assessed as viable cells at 25 nM measured after 24 hrs by Annexin V-FITC/PI staining based flow cytometry assay (reference value: 95.6%); assay type: functional; conditions: read-out: Activity; in short: as §3
NCI-H2228 [12] = assay: Induction of apoptosis in human NCI-H2228 cells assessed as early apoptotic cells at 25 nM measured after 24 hrs by Annexin V-FITC/PI staining based flow cytometry assay (reference value: 2.18%); assay type: functional; in short: as §3
NCI-H2228 [13] = assay: Induction of apoptosis in human NCI-H2228 cells assessed as late apoptotic cells at 25 nM measured after 24 hrs by Annexin V-FITC/PI staining based flow cytometry assay (reference value: 2.02%); assay type: functional; in short: as §3
NCI-H2228 [14] = assay: Induction of apoptosis in human NCI-H2228 cells assessed as necrotic cells at 25 nM measured after 24 hrs by Annexin V-FITC/PI staining based flow cytometry assay (reference value: 0.21%); assay type: functional; in short: as §3
NCI-H2228 [15] = assay: Induction of apoptosis in human NCI-H2228 cells assessed as early apoptotic cells at 50 nM measured after 24 hrs by Annexin V-FITC/PI staining based flow cytometry assay (reference value: 2.18%); assay type: functional; in short: as §3
NCI-H2228 [16] = assay: Induction of apoptosis in human NCI-H2228 cells assessed as late apoptotic cells at 50 nM measured after 24 hrs by Annexin V-FITC/PI staining based flow cytometry assay (reference value: 2.02%); assay type: functional; in short: as §3
NCI-H2228 [17] = assay: Induction of apoptosis in human NCI-H2228 cells assessed as necrotic cells at 50 nM measured after 24 hrs by Annexin V-FITC/PI staining based flow cytometry assay (reference value: 0.21%); assay type: functional; in short: as §3
NCI-H2228 [18] = assay: Induction of apoptosis in human NCI-H2228 cells assessed as viable cells at 5 nM measured after 48 hrs by Annexin V-FITC/PI staining based flow cytometry assay (reference value: 95.3%); assay type: functional; conditions: read-out: Activity; in short: as §3
NCI-H2228 [19] = assay: Induction of apoptosis in human NCI-H2228 cells assessed as early apoptotic cells at 5 nM measured after 48 hrs by Annexin V-FITC/PI staining based flow cytometry assay (reference value: 1.58%); assay type: functional; in short: as §3
NCI-H2228 [20] = assay: Induction of apoptosis in human NCI-H2228 cells assessed as late apoptotic cells at 5 nM measured after 48 hrs by Annexin V-FITC/PI staining based flow cytometry assay (reference value: 0.23%); assay type: functional; in short: as §3
NCI-H2228 [21] = assay: Induction of apoptosis in human NCI-H2228 cells assessed as necrotic cells at 5 nM measured after 48 hrs by Annexin V-FITC/PI staining based flow cytometry assay (reference value: 2.88%); assay type: functional; in short: as §3
NCI-H2228 [22] = assay: Induction of apoptosis in human NCI-H2228 cells assessed as viable cells at 25 nM measured after 48 hrs by Annexin V-FITC/PI staining based flow cytometry assay (reference value: 95.3%); assay type: functional; conditions: read-out: Activity; in short: as §3
NCI-H2228 [23] = assay: Induction of apoptosis in human NCI-H2228 cells assessed as necrotic cells at 25 nM measured after 48 hrs by Annexin V-FITC/PI staining based flow cytometry assay (reference value: 2.88%); assay type: functional; in short: as §3
NCI-H2228 [24] = assay: Induction of apoptosis in human NCI-H2228 cells assessed as early apoptotic cells at 50 nM measured after 48 hrs by Annexin V-FITC/PI staining based flow cytometry assay (reference value: 1.58%); assay type: functional; in short: as §3
NCI-H2228 [25] = assay: Induction of apoptosis in human NCI-H2228 cells assessed as late apoptotic cells at 50 nM measured after 48 hrs by Annexin V-FITC/PI staining based flow cytometry assay (reference value: 0.23%); assay type: functional; in short: as §3
NCI-H2228 [26] = assay: Induction of apoptosis in human NCI-H2228 cells assessed as nuclear pyknosis at 5 to 50 nM measured after 48 hrs by Hoechst 33342 staining based flourescence microscopy method; assay type: functional, cell-based; conditions: dose 5-50 nM
In short: (§4)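 Nuclear morphology: NCI-H2228 cells treated 48 h at 5, 25 and 50 nM, stained with Hoechst 33342, imaged on an inverted fluorescence microscope. Performed three times, representative images shown.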

NCI-H2228 [27] = assay: Induction of apoptosis in human NCI-H2228 cells assessed as nuclear fragmentation at 5 to 50 nM measured after 48 hrs by Hoechst 33342 staining based flourescence microscopy method; assay type: functional, cell-based; conditions: dose 5-50 nM; in short: as §4

Q: Which IC50 (NCI-H2228 [1]) does the source give for `CCC(=O)Nc1cc(Nc2ncc(Cl)c(Nc3ccc(F)cc3[S+]([O-])CC)n2)c(OC)cc1N1CCN(C)CC1` (stereo not drawn) here?
A: 24.4 nM

Q: And the IC50 (BaF3)?
A: 8.11 nM

Q: What about the Activity (NCI-H2228 [2]) of the same molecule?
A: 20.22%

Q: What about the Activity (NCI-H2228 [3]) of the same molecule?
A: 8.55%

Q: What about the Activity (NCI-H2228 [4]) of the same molecule?
A: 82.13%

Q: And the Activity (NCI-H2228 [5])?
A: 10.21%

Q: And the Activity (NCI-H2228 [6])?
A: 86.49%

Q: What about the Activity (NCI-H2228 [7]) of the same molecule?
A: 3.41%

Q: What about the Activity (NCI-H2228 [8]) of the same molecule?
A: Active

Q: And the viability at 0.005 µM (NCI-H2228 [9])?
A: 83.2%

Q: And the Activity (NCI-H2228 [10])?
A: 9.56%

Q: What about the viability at 0.025 µM (NCI-H2228 [11]) of the same molecule?
A: 76.3%

Q: And the Activity (NCI-H2228 [12])?
A: 13.9%

Q: And the Activity (NCI-H2228 [13])?
A: 9.63%

Q: And the Activity (NCI-H2228 [14])?
A: 0.17%

Q: And the Activity (NCI-H2228 [15])?
A: 18.3%

Q: What about the Activity (NCI-H2228 [16]) of the same molecule?
A: 5.14%

Q: What about the Activity (NCI-H2228 [17]) of the same molecule?
A: 0.47%

Q: And the viability at 0.005 µM (NCI-H2228 [18])?
A: 77%

Q: And the Activity (NCI-H2228 [19])?
A: 8.19%

Q: What about the Activity (NCI-H2228 [20]) of the same molecule?
A: 14.1%

Q: And the Activity (NCI-H2228 [21])?
A: 0.69%

Q: What about the viability at 0.025 µM (NCI-H2228 [22]) of the same molecule?
A: 42.8%

Q: And the Activity (NCI-H2228 [23])?
A: 0.22%

Q: And the Activity (NCI-H2228 [24])?
A: 7.9%

Q: And the Activity (NCI-H2228 [25])?
A: 77.5%

Q: What about the Activity (NCI-H2228 [26]) of the same molecule?
A: Active

Q: And the Activity (NCI-H2228 [27])?
A: Active
